From ChEMBL document CHEMBL1128182, “Synthesis of substituted 1-norbornylamines with antiviral activity” (J Med Chem, 1995)
Converted amounts (≈) assume the structure as drawn.

Columns and labels:
[1] = Minimum toxic concentration against influenza A virus, in MDCK cells from dog kidney; assay type: ADME, cell-based, Canis lupus familiaris; settings: read-out: MTC50
In short: (§1)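 MDCK dog kidney cells infected with influenza A. MIC50 is the lowest concentration giving a 50% drop in virus yield. MTC50 is the lowest concentration toxic to 50% of cells. Selectivity index is MTC50 divided by MIC50, in µg/mL terms. Amantadine hydrochloride served as the reference.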

[2] = system: MDCK; assay: Minimum inhibitory concentration against influenza A virus, in MDCK cells from dog kidney; assay type: functional; settings: Canis lupus familiaris; in short: as §1
[3] = system: Vero; assay: Minimum inhibitory concentration against African swine fever virus, in vero monkey kidney cells; assay type: functional; settings: Chlorocebus sabaeus
[4] = Minimum toxic concentration against herpes simplex virus 2, in vero monkey kidney cells; assay type: ADME, cell-based; settings: chlorocebus sabaeus, read-out: MTC50
[5] = Ratio of MIC50 to MTC50 against HSV-2; assay type: functional
[6] = […] against African Swine Fever Virus; assay type: functional
[7] = system: Vero; assay: Minimum inhibitory concentration against herpes simplex virus 2, in vero monkey kidney cells; assay type: functional; settings: Chlorocebus sabaeus
[8] = Minimum toxic concentration against African swine fever virus, in vero monkey kidney cells; assay type: ADME, cell-based; settings: chlorocebus sabaeus, read-out: MTC50

SMILES | MCC [1] [µg/mL] | MIC50 [2] [µg/mL] | MIC50 [3] [µg/mL] | MCC [4] [µg/mL] | Selectivity index [5] | Selectivity index [6] | MIC50 [7] [µg/mL] | MCC [8] [µg/mL]
Cl.NC12CC3CC(CC(C3)C1)C2 [AMANTADINE HYDROCHLORIDE] | 300 | 0.5 | – | – | – | – | – | –
CC1C2(N)CCC(C2)C1(C)C (stereo not drawn) | – | – | 30 (≈ 196 µM) | 300 | 6 | 10 | 50 (≈ 326 µM) | 300
C=C1C2CCC(NCC)(C2)C1(C)C (stereo not drawn) | 100 | 0.1 (≈ 0.558 µM) | 30 (≈ 167 µM) | 400 | 4 | 13 | 100 (≈ 558 µM) | 400
CCNC12CCC(C1)C(C)C2(C)C (stereo not drawn) | 100 | < 10 | 25 (≈ 138 µM) | 300 | 12 | 12 | 25 (≈ 138 µM) | 300
CC1C2CCC(N)(C2)C1(C)C (stereo not drawn) | 50 | 5 (≈ 32.6 µM) | 25 (≈ 163 µM) | 200 | 8 | 8 | 25 (≈ 163 µM) | 200
CCNC12CCC(C1)C(C)(C)C2C (stereo not drawn) | 100 | 0.1 (≈ 0.552 µM) | 30 (≈ 165 µM) | 300 | 4 | 10 | 75 (≈ 414 µM) | 300
C=C1C2(NCC)CCC(C2)C1(C)C (stereo not drawn) | 200 | 5 (≈ 27.9 µM) | 100 (≈ 558 µM) | 300 | 1 | 3 | 300 (≈ 1670 µM) | 300
